Measurements collected from several papers.
Each line is one published result; the experiments were not run side by side. ≈ marks a conversion by molar mass, not a printed value.
Organism: Streptococcus pneumoniae
Observed: microbial growth

C[C@H]1COCCN1c1nc(NCc2cccnc2C(F)(F)F)c2cccnc2n1 — MIC (broth dilution): 32 to 64 µg/mL (≈ 79.1 to 158 µM)
CN[C@@H]1[C@H](O)[C@H](NC)[C@H]2O[C@@]3(O)C(=O)C[C@@H](C)O[C@H]3O[C@@H]2[C@H]1O — MIC (broth dilution; DAW27): 25 µg/mL (≈ 75.2 µM)
CC(C)CCCCCCCCCCCCCCCc1cc(O)cc(O)c1 — IC50: 70 µM
CNC(=O)Oc1c2c(c(O)c3cc(CN4CCC4)ccc13)C(=O)C1=C(O)[C@]3(O)C(=O)C(C(N)=O)=C(O)[C@@H](N(C)C)[C@@H]3C[C@@H]1C2 — MIC (broth dilution; ATCC49619): 0.5 µg/mL (≈ 0.824 µM)
CCCCCCCCCCCCCCCCCc1cc(O)cc(O)c1 — IC50: > 200 µM
CCCCCCCCCCCCCCCC(=O)NS(=O)(=O)Oc1ccc(CCNC(=O)OC(C)(C)C)cc1 — MIC (broth dilution; R6): 50 µg/mL (≈ 90.1 µM)
COc1ccc2cc1Oc1cc(ccc1OC)CCC(N[C@@H]1CCCc3ccccc31)CCCC2 (some centres unmarked) — MIC (broth dilution): > 100 µg/mL
CN[C@H](CC(C)C)C(=O)N[C@H]1C(=O)N[C@@H](CC(N)=O)C(=O)N[C@H]2C(=O)N[C@H]3C(=O)N[C@H](C(=O)N[C@H](C(=O)O)c4cc(O)cc(O)c4-c4cc3ccc4O)[C@H](O)c3ccc(c(Cl)c3)Oc3cc2cc(c3O[C@@H]2O[C@H](CO)[C@@H](O)[C@H](O)[C@H]2O[C@H]2C[C@](C)(N)[C@H](O)[C@H](C)O2)Oc2ccc(cc2Cl)[C@H]1O — MIC: 0.12 µg/mL (≈ 0.0828 µM)
